Reference: ChEMBL document CHEMBL1250501, “Anti-tubercular agents. Part 5: synthesis and biological evaluation of benzothiadiazine 1,1-dioxide based congeners” (Eur J Med Chem, 2010)
In brackets after ≈: the same amount, converted by molar mass. Activity calls are given as the source filed them. No cut-off for these calls is given here.

Legend:
[1] = test system: Mycobacterium tuberculosis; assay: Antimycobacterial activity against Mycobacterium tuberculosis H37Rv after 3 to 4 weeks by broth microdilution assay; format: functional
Method in brief: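 MIC by broth microdilution on compounds active in a single-concentration primary screen. Plates incubated 3–4 weeks at 37 °C in a CO₂ incubator. Wells read visually for absence of growth turbidity.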

Staphylococcus aureus [2] = assay: Antibacterial activity against Staphylococcus aureus at 100 ug/ml after 18 hrs by cup plate method; format: functional; details: read-out: DIZ
Method in brief: (§1)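 Agar well diffusion on Mueller-Hinton agar. Inoculum was adjusted to a 0.5 McFarland standard (about […] × 10⁸ CFU/mL) and swabbed over the plate three times, rotating about 60° each time, then the rim was swabbed. Compounds in DMSO went into duplicate 6 mm wells. Plates were incubated at 37 °C for 18 h and inhibition zone diameter read to the nearest mm. DMSO negative control; streptomycin and ciprofloxacin positive controls.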

Staphylococcus aureus [3] = assay: Antibacterial activity against Staphylococcus aureus at 50 ug/ml after 18 hrs by cup plate method; format: functional; details: read-out: DIZ; method in brief: as §1
[4] = test system: Staphylococcus epidermidis; assay: Antibacterial activity against Staphylococcus epidermidis at 100 ug/ml after 18 hrs by cup plate method; format: functional; details: read-out: DIZ; method in brief: as §1
[5] = test system: Staphylococcus epidermidis; assay: Antibacterial activity against Staphylococcus epidermidis at 50 ug/ml after 18 hrs by cup plate method; format: functional; details: read-out: DIZ; method in brief: as §1
Bacillus subtilis [6] = assay: Antibacterial activity against Bacillus subtilis at 100 ug/ml after 18 hrs by cup plate method; format: functional; details: read-out: DIZ; method in brief: as §1
Bacillus subtilis [7] = assay: Antibacterial activity against Bacillus subtilis at 50 ug/ml after 18 hrs by cup plate method; format: functional; details: read-out: DIZ; method in brief: as §1
Escherichia coli [8] = assay: Antibacterial activity against Escherichia coli at 100 ug/ml after 18 hrs by cup plate method; format: functional; details: read-out: DIZ; method in brief: as §1
Escherichia coli [9] = assay: Antibacterial activity against Escherichia coli at 50 ug/ml after 18 hrs by cup plate method; format: functional; details: read-out: DIZ; method in brief: as §1
Klebsiella pneumoniae [10] = assay: Antibacterial activity against Klebsiella pneumoniae at 100 ug/ml after 18 hrs by cup plate method; format: functional; details: read-out: DIZ; method in brief: as §1
Klebsiella pneumoniae [11] = assay: Antibacterial activity against Klebsiella pneumoniae at 50 ug/ml after 18 hrs by cup plate method; format: functional; details: read-out: DIZ; method in brief: as §1
Pseudomonas aeruginosa [12] = assay: Antibacterial activity against Pseudomonas aeruginosa at 100 ug/ml after 18 hrs by cup plate method; format: functional; details: read-out: DIZ; method in brief: as §1
Pseudomonas aeruginosa [13] = assay: Antibacterial activity against Pseudomonas aeruginosa at 50 ug/ml after 18 hrs by cup plate method; format: functional; details: read-out: DIZ; method in brief: as §1
Candida albicans [14] = assay: Antifungal activity against Candida albicans MTCC 227 at 100 ug/ml after 48 hrs by cup plate method; format: functional; details: MTCC 227, 48 h, read-out: IZ
Method in brief: (§2)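 Agar well (cup plate) diffusion on potato dextrose agar 39 g/L, with compounds dissolved in DMSO. Plates were incubated at 28 ± 2 °C for 48 h and inhibition zones measured to the nearest mm. Three replicates per treatment. Amphotericin B positive control; solvent control included.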

Candida albicans [15] = assay: Antifungal activity against Candida albicans MTCC 227 at 50 ug/ml after 48 hrs by cup plate method; format: functional
Method in brief: (§3)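 Agar well (cup plate) diffusion on potato dextrose agar 39 g/L. Compounds dissolved in DMSO and loaded into 6 mm wells. Incubated at 28 ± 2 °C for 48 h. Inhibition zone diameter measured to the nearest millimetre, three replicates per treatment. DMSO solvent as negative control, amphotericin B as positive control.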

Staphylococcus aureus [16] = assay: Antibacterial activity against Staphylococcus aureus at 10 ug/ml after 18 hrs by cup plate method; format: functional; details: read-out: DIZ; method in brief: as §1
Staphylococcus aureus [17] = assay: Antibacterial activity against Staphylococcus aureus at 25 ug/ml after 18 hrs by cup plate method; format: functional; details: read-out: DIZ; method in brief: as §1
Staphylococcus aureus [18] = assay: Antibacterial activity against Staphylococcus aureus at 75 ug/ml after 18 hrs by cup plate method; format: functional; details: read-out: DIZ; method in brief: as §1
[19] = test system: Staphylococcus epidermidis; assay: Antibacterial activity against Staphylococcus epidermidis at 10 ug/ml after 18 hrs by cup plate method; format: functional; details: read-out: DIZ; method in brief: as §1
[20] = test system: Staphylococcus epidermidis; assay: Antibacterial activity against Staphylococcus epidermidis at 25 ug/ml after 18 hrs by cup plate method; format: functional; details: read-out: DIZ; method in brief: as §1
[21] = test system: Staphylococcus epidermidis; assay: Antibacterial activity against Staphylococcus epidermidis at 75 ug/ml after 18 hrs by cup plate method; format: functional; details: read-out: DIZ; method in brief: as §1
Bacillus subtilis [22] = assay: Antibacterial activity against Bacillus subtilis at 10 ug/ml after 18 hrs by cup plate method; format: functional; method in brief: as §1
Bacillus subtilis [23] = assay: Antibacterial activity against Bacillus subtilis at 25 ug/ml after 18 hrs by cup plate method; format: functional; details: read-out: DIZ; method in brief: as §1
Bacillus subtilis [24] = assay: Antibacterial activity against Bacillus subtilis at 75 ug/ml after 18 hrs by cup plate method; format: functional; details: read-out: DIZ; method in brief: as §1
Escherichia coli [25] = assay: Antibacterial activity against Escherichia coli at 10 ug/ml after 18 hrs by cup plate method; format: functional; details: read-out: DIZ; method in brief: as §1
Escherichia coli [26] = assay: Antibacterial activity against Escherichia coli at 25 ug/ml after 18 hrs by cup plate method; format: functional; details: read-out: DIZ; method in brief: as §1
Escherichia coli [27] = assay: Antibacterial activity against Escherichia coli at 75 ug/ml after 18 hrs by cup plate method; format: functional; details: read-out: DIZ; method in brief: as §1
Pseudomonas aeruginosa [28] = assay: Antibacterial activity against Pseudomonas aeruginosa at 10 ug/ml after 18 hrs by cup plate method; format: functional; method in brief: as §1
Pseudomonas aeruginosa [29] = assay: Antibacterial activity against Pseudomonas aeruginosa at 25 ug/ml after 18 hrs by cup plate method; format: functional; details: read-out: DIZ; method in brief: as §1
Pseudomonas aeruginosa [30] = assay: Antibacterial activity against Pseudomonas aeruginosa at 75 ug/ml after 18 hrs by cup plate method; format: functional; details: read-out: DIZ; method in brief: as §1
Klebsiella pneumoniae [31] = assay: Antibacterial activity against Klebsiella pneumoniae at 10 ug/ml after 18 hrs by cup plate method; format: functional; details: read-out: DIZ; method in brief: as §1
Klebsiella pneumoniae [32] = assay: Antibacterial activity against Klebsiella pneumoniae at 25 ug/ml after 18 hrs by cup plate method; format: functional; details: read-out: DIZ; method in brief: as §1
Klebsiella pneumoniae [33] = assay: Antibacterial activity against Klebsiella pneumoniae at 75 ug/ml after 18 hrs by cup plate method; format: functional; details: read-out: DIZ; method in brief: as §1
Candida albicans [34] = assay: Antifungal activity against Candida albicans MTCC 227 at 25 ug/ml after 48 hrs by cup plate method; format: functional; method in brief: as §3
Candida albicans [35] = assay: Antifungal activity against Candida albicans MTCC 227 at 75 ug/ml after 48 hrs by cup plate method; format: functional; method in brief: as §3
Aspergillus niger [36] = assay: Antifungal activity against Aspergillus niger at 25 ug/ml after 48 hrs by cup plate method; format: functional, organism-based; method in brief: as §2
Aspergillus niger [37] = assay: Antifungal activity against Aspergillus niger at 50 ug/ml after 48 hrs by cup plate method; format: functional, organism-based; method in brief: as §2
Aspergillus niger [38] = assay: Antifungal activity against Aspergillus niger at 75 ug/ml after 48 hrs by cup plate method; format: functional; method in brief: as §2
Aspergillus niger [39] = assay: Antifungal activity against Aspergillus niger at 100 ug/ml after 48 hrs by cup plate method; format: functional; method in brief: as §2
Aspergillus sp. [40] = assay: Antifungal activity against Aspergillus sp. at 25 ug/ml after 48 hrs by cup plate method; format: functional; method in brief: as §2
Aspergillus sp. [41] = assay: Antifungal activity against Aspergillus sp. at 50 ug/ml after 48 hrs by cup plate method; format: functional; method in brief: as §2
Aspergillus sp. [42] = assay: Antifungal activity against Aspergillus sp. at 75 ug/ml after 48 hrs by cup plate method; format: functional; method in brief: as §2
Aspergillus sp. [43] = assay: Antifungal activity against Aspergillus sp. at 100 ug/ml after 48 hrs by cup plate method; format: functional; method in brief: as §2
Staphylococcus aureus [44] = assay: Antibacterial activity against Staphylococcus aureus at 100 units after 18 hrs by cup plate method; format: functional, organism-based
[45] = test system: Staphylococcus epidermidis; assay: Antibacterial activity against Staphylococcus epidermidis at 100 units after 18 hrs by cup plate method; format: functional, organism-based
Bacillus subtilis [46] = assay: Antibacterial activity against Bacillus subtilis at 100 units after 18 hrs by cup plate method; format: functional, organism-based
Escherichia coli [47] = assay: Antibacterial activity against Escherichia coli at 100 units after 18 hrs by cup plate method; format: functional, organism-based
Klebsiella pneumoniae [48] = assay: Antibacterial activity against Klebsiella pneumoniae at 100 units after 18 hrs by cup plate method; format: functional, organism-based
Pseudomonas aeruginosa [49] = assay: Antibacterial activity against Pseudomonas aeruginosa at 100 units after 18 hrs by cup plate method; format: functional, organism-based
Candida albicans [50] = assay: Antifungal activity against Candida albicans MTCC 227 at 100 units after 48 hrs by cup plate method; format: functional
Aspergillus niger [51] = assay: Antifungal activity against Aspergillus niger at 100 units after 48 hrs by cup plate method; format: functional
Aspergillus sp. [52] = assay: Antifungal activity against Aspergillus sp. at 100 units after 48 hrs by cup plate method; format: functional

CCN1C(N2CCN(Cc3ccc([N+](=O)[O-])o3)CC2)=NS(=O)(=O)c2ccccc21
MIC [1]: 2.81 µg/mL (≈ 6.7 µM) | zone of inhibition at 100 µg/mL (Staphylococcus aureus [2]): 10 mm | zone of inhibition at 50 µg/mL (Staphylococcus aureus [3]): 16 mm | zone of inhibition at 100 µg/mL [4]: 24 mm | zone of inhibition at 50 µg/mL [5]: 12 mm | zone of inhibition at 100 µg/mL (Bacillus subtilis [6]): 23 mm | zone of inhibition at 50 µg/mL (Bacillus subtilis [7]): 17 mm | zone of inhibition at 100 µg/mL (Escherichia coli [8]): 30 mm | zone of inhibition at 50 µg/mL (Escherichia coli [9]): 16 mm | zone of inhibition at 100 µg/mL (Klebsiella pneumoniae [10]): 19 mm | zone of inhibition at 50 µg/mL (Klebsiella pneumoniae [11]): 11 mm | zone of inhibition at 100 µg/mL (Pseudomonas aeruginosa [12]): 16 mm | zone of inhibition at 50 µg/mL (Pseudomonas aeruginosa [13]): 10 mm | zone of inhibition at 100 µg/mL (Candida albicans [14]): 10 mm | inhibition zone (IZ) (Candida albicans [15]): inactive | zone of inhibition at 10 µg/mL (Staphylococcus aureus [16]): 13 mm | zone of inhibition at 25 µg/mL (Staphylococcus aureus [17]): 16 mm | zone of inhibition at 75 µg/mL (Staphylococcus aureus [18]): 21 mm | zone of inhibition at 10 µg/mL [19]: 9 mm | zone of inhibition at 25 µg/mL [20]: 12 mm | zone of inhibition at 75 µg/mL [21]: 15 mm | diameter of the inhibition zone (DIZ) (Bacillus subtilis [22]): inactive | zone of inhibition at 25 µg/mL (Bacillus subtilis [23]): 11 mm | zone of inhibition at 75 µg/mL (Bacillus subtilis [24]): 19 mm | zone of inhibition at 10 µg/mL (Escherichia coli [25]): 12 mm | zone of inhibition at 25 µg/mL (Escherichia coli [26]): 20 mm | zone of inhibition at 75 µg/mL (Escherichia coli [27]): 29 mm | diameter of the inhibition zone (DIZ) (Pseudomonas aeruginosa [28]): inactive | zone of inhibition at 25 µg/mL (Pseudomonas aeruginosa [29]): 16 mm | zone of inhibition at 75 µg/mL (Pseudomonas aeruginosa [30]): 22 mm | zone of inhibition at 10 µg/mL (Klebsiella pneumoniae [31]): 10 mm | zone of inhibition at 25 µg/mL (Klebsiella pneumoniae [32]): 15 mm | zone of inhibition at 75 µg/mL (Klebsiella pneumoniae [33]): 20 mm | inhibition zone (IZ) (Candida albicans [34]): inactive | inhibition zone (IZ) (Candida albicans [35]): inactive | inhibition zone (IZ) (Aspergillus niger [36]): inactive | inhibition zone (IZ) (Aspergillus niger [37]): inactive | inhibition zone (IZ) (Aspergillus niger [38]): inactive | inhibition zone (IZ) (Aspergillus niger [39]): inactive | inhibition zone (IZ) (Aspergillus sp. [40]): inactive | inhibition zone (IZ) (Aspergillus sp. [41]): inactive | inhibition zone (IZ) (Aspergillus sp. [42]): inactive | inhibition zone (IZ) (Aspergillus sp. [43]): inactive

C[C@@H]1[C@H](O)[C@@H](C)/C=C/C=C/C=C/C=C/C=C/C=C/C=C/[C@H](O[C@@H]2O[C@H](C)[C@@H](O)[C@H](N)[C@@H]2O)C[C@@H]2O[C@](O)(C[C@@H](O)C[C@@H](O)[C@H](O)CC[C@@H](O)C[C@@H](O)CC(=O)O[C@H]1C)C[C@H](O)[C@H]2C(=O)O [AMPHOTERICIN B]
diameter of the inhibition zone (DIZ) (Staphylococcus aureus [44]): inactive | diameter of the inhibition zone (DIZ) [45]: inactive | diameter of the inhibition zone (DIZ) (Bacillus subtilis [46]): inactive | diameter of the inhibition zone (DIZ) (Escherichia coli [47]): inactive | diameter of the inhibition zone (DIZ) (Klebsiella pneumoniae [48]): inactive | diameter of the inhibition zone (DIZ) (Pseudomonas aeruginosa [49]): inactive | inhibition zone (IZ) (Candida albicans [50]): 14 mm | inhibition zone (IZ) (Aspergillus niger [51]): 23 mm | inhibition zone (IZ) (Aspergillus sp. [52]): 14 mm
